Laboratory results from ChEMBL document CHEMBL4229502, “Asperidines A-C, pyrrolidine and piperidine derivatives from the soil-derived fungus Aspergillus sclerotiorum PSU-RSPG178” (Bioorg Med Chem, 2018).
pIC50: −log10 of the molar value. Activity calls are given as the source filed them. The rule behind the calls is not given here.

Assays:
Vero = assay: Cytotoxicity against African green monkey Vero cells by GFP-based assay; type: cell-based; settings: Chlorocebus sabaeus
Method in brief: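 Vero cell assay run in triplicate following a previously published method, with ellipticine as reference drug; IC50 reported.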

[1] = biological target: T1, 3-hydroxy-3-methylglutaryl-coenzyme A reductase (Homo sapiens) (UniProt P04035); assay: Inhibition of human HMG-CoA reductase catalytic domain at 200 uM using HMG-CoA as substrate measured every 20 secs for 10 mins relative to control
T1 sequence (whole entry): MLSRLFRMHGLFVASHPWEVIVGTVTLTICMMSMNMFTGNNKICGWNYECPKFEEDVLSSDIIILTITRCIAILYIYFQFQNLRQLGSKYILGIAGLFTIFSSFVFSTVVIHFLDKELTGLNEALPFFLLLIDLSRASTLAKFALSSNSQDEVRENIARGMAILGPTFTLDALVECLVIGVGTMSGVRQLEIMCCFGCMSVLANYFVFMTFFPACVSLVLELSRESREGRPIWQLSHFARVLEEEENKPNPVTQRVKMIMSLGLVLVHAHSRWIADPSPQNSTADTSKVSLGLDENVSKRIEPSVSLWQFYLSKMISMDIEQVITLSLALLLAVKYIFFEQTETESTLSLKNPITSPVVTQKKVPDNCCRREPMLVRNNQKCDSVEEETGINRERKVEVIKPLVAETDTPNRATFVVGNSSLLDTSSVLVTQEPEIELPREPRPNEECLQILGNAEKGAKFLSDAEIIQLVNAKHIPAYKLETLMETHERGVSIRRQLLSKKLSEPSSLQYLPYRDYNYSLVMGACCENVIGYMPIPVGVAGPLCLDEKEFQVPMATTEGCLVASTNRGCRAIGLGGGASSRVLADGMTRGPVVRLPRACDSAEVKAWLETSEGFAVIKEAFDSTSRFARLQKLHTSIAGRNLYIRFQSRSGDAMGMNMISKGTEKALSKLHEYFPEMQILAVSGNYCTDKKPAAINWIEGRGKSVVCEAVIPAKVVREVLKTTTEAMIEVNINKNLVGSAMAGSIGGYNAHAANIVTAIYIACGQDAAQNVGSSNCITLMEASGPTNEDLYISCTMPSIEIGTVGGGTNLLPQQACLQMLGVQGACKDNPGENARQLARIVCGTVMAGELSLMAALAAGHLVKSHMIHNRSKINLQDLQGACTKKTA
Method in brief: (§1)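 Cell-free kit assay: human HMGR catalytic domain added to buffer with NADPH and HMG-CoA to start the reaction at 37 °C. NADPH oxidation followed as A340 every 20 s for 10 min. Results expressed as percent inhibition of untreated control, n = 3.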

Caco-2 [2] = assay: Cytotoxicity against human Caco2 cells assessed as decrease in cell viability at 12.5 to 100 uM after 24 hrs by MTT assay; type: cell-based; settings: caco-2, 24 h
Method in brief: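 Caco-2 cells (ATCC, passages 2–22, DMEM/F-12 with 10% FBS) were plated at 2.5 × 10^4 cells/well for 24 h, then exposed to 12.5, 25, 50, 75 and 100 µM for 24 h. After washing, cells got 5 mg/mL MTT for 4 h, crystals were dissolved in DMSO and A570 read. Viability is % of control, means ± S.E.M., n = 5.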

Caco-2 [3] = assay: Antioxidant activity in human Caco2 cells assessed as decrease in reactive oxygen species level after 24 hrs by DCFH-DA dye-based fluorescence assay; type: functional, cell-based
Method in brief: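 Caco-2 cells (ATCC, passages 2–22, DMEM/F-12 with 10% FBS) were exposed 24 h at 12.5–100 µM. They were then loaded with 10 µM DCFH-DA for 1 h at 37 °C in the dark and incubated 30 min without H2O2. Fluorescence was read at ex 495/em 527 nm. Means ± S.E.M., n = 3, vs untreated control cells.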

Caco-2 [4] = assay: Antioxidant activity in human Caco2 cells assessed as decrease in H2O2-induced reactive oxygen species level after 24 hrs by DCFH-DA dye-based fluorescence assay; type: functional, cell-based
Method in brief: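 Caco-2 cells (ATCC, passages 2–22, DMEM/F-12 with 10% FBS) were treated 24 h at 12.5–100 µM. They were loaded with 10 µM DCFH-DA for 1 h at 37 °C in the dark, then exposed to 0.5 mM H2O2 for 30 min and washed twice. Fluorescence was read at ex 495/em 527 nm. Means ± S.E.M., n = 3, vs H2O2-exposed control cells.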

[5] = biological target: Cystic fibrosis transmembrane conductance regulator (Homo sapiens, UniProt P13569); assay: Inhibition of CFTR-mediated forskolin-induced chloride secretion in human T84 cells after 15 mins by short-circuit current analysis; type: cell-based
Method in brief: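 T84 monolayers grown on 1 cm² porous inserts (500,000 cells/insert) until TEER > 1000 Ω·cm², then mounted in Ussing chambers. Symmetrical Krebs solution (pH 7.3, 10 mM glucose) was gassed with 95% O2/5% CO2 at 37 °C. Chloride secretion was stimulated with 20 µM forskolin, then compound added apically at varied concentrations. Short-circuit current recorded; IC50 from Hill equation.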

[6] = biological target: T1, 3-hydroxy-3-methylglutaryl-coenzyme A reductase (Homo sapiens); assay: Inhibition of human HMG-CoA reductase catalytic domain at 1 uM using HMG-CoA as substrate measured every 20 secs for 10 mins relative to control; method in brief: as §1

Structure (SMILES) | pIC50 (Vero) | inhibition [1] | Activity (Caco-2 [2]) | Activity (Caco-2 [3]) | Activity (Caco-2 [4]) | inhibition [5] | Activity (Vero) | pIC50 [5] | inhibition [6] [%]
Cc1c2ccncc2c(C)c2c1[nH]c1ccccc12 [ELLIPTECINE] | 5.39 |  |  |  |  |  |  |  | 
CCCCCCCC[C@@H]1CC[C@H](O)[C@H](Cc2ccccc2)N1C | 4.29 | 29% | Non-Toxic | Dose-dependent effect | Dose-dependent effect | Dose-dependent effect |  |  | 
CCCCCCCCC[C@@H]1C[C@H](O)[C@H]2C[N@]1O[C@@H]2c1ccccc1 |  | inactive | Non-Toxic | Dose-dependent effect | Dose-dependent effect |  | Non-Toxic | 4.23 | 
CC[C@H](C)C(=O)O[C@H]1C[C@H](O)C=C2C=C[C@H](C)[C@H](CC[C@@H](O)C[C@@H](O)CC(=O)O)[C@H]21 |  |  |  |  |  |  |  |  | 86
